# Bioassay records as filed in PubChem BioAssay.
# TbMetRS inhib – T. brucei MetRS inhibitors, primary screen, biochemical, luminescence. actives 0.4% (n = 360,000). purified T. brucei MetRS, ATP depletion, Kinase-Glo luminescence. inhibition, % at 11.9 µM. AID 624268, 2012. methionyl-tRNA synthetase (Trypanosoma brucei brucei);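 active = inhibition above a per-plate cutoff of the control wells' mean inhibition plus 3 SD, cut at about 5.5% in these data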;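 also: 0% = DMSO wells median and 100% = median of wells with control inhibitor compound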
#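 Test system – parasite MetRS enzyme · Reagent – substrates ATP, L-methionine and bulk Escherichia coli tRNA · Doses – 11.9 µM compound single dose, 0.9% DMSO · Times – 15 min enzyme-compound preincubation, 2 h reaction, 10 min detection, 25 °C · Signal – Kinase-Glo luminescence, ATP depletion format · Controls – DMSO-only wells as low control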
# Efflux pump mplx – inhibitors of Candida efflux pumps in yeast, primary screen, S. cerevisiae, Nile Red, multiplex; S. cerevisiae Candida pump triplex; inhibition, % at 10 µM; actives 0.44% (n = 330,000);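 active = plate passing quality check with inhibition over a set limit, or well fluorescence over plate mean plus 4 SD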;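 also: Nile Red retained in pooled yeast measured as flow cytometry median fluorescence; 0% = buffer negative control and 100% = Enniatin B positive control; higher means more Nile Red kept so more efflux inhibition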
# IDE cell inh – human IDE inhibitors in live cells, primary screen, fluorescence polarization, HEK cells, FAbetaB substrate; AID 434962, 2010; FAbetaB cleavage; actives 0.41% (n = 320,000); inhibition, % at 5.59 µM;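 active = percent inhibition above the average of all tested compounds plus 3 SD, set per screening campaign, cut at about 16% in these data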;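 also: IDE supplied by intact live HEK cells; FP after avidin binding of uncleaved biotin substrate so inhibition keeps polarization high; 0% = DMSO wells and 100% = 60 µM reference IDE inhibitor Ii1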
# IDE act – human IDE activators in live cells, primary screen, fluorescence polarization, HEK cells, FAbeta-B substrate; Insulin-degrading enzyme (Homo sapiens), P14735; FAbeta-B cleavage; 0% vehicle, 100% cell-free pure enzyme wells; activation, % at 5.96 µM; actives 0.073% (n = 340,000); AID 493087, 2011;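 active = activation above the mean of all tested compounds plus 3 SD, set per screening campaign, cut at about 17% in these data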
# HDAC3 inh – HDAC3 deacetylase inhibitors, primary screen, biochemical, fluorescence, cell-free homogeneous; inhibition, % at 8.3 µM; actives 0.15% (n = 320,000); recombinant HDAC3, fluorogenic peptide/trypsin coupled; AID 2718, 2010; in the data active = inhibition above about 26%, passing the limit was not always enough
# Target sequence (O15379 whole entry, looked up): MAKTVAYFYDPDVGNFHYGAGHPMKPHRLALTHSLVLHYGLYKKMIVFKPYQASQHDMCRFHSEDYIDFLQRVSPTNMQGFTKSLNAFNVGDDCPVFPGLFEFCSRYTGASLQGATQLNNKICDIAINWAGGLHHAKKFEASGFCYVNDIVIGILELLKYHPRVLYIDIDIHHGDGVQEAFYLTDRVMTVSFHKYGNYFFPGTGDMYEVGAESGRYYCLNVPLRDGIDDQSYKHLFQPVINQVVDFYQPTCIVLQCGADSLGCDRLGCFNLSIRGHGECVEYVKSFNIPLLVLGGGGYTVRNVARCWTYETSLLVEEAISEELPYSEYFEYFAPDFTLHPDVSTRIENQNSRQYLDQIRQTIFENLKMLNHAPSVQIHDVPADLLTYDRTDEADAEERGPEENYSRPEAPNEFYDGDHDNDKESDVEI
# Yeast superoxide – reduction of superoxide in aged yeast, primary screen, HTS; S. cerevisiae aged cells, superoxide DHE fluorescence; active compounds read low; superoxide response (% of plate mean), % at 10 µM; actives 0.18% (n = 330,000);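 active = superoxide response under a set limit, about three screen SD below normal, cut at about 65% in these data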;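 also: yeast aged for seven days with compound at 30 °C before DHE staining; 100% = average MFI of all compound-treated wells on the plate with controls excluded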
# IDE inh confirm – human IDE inhibitors in live cells, confirmation, fluorescence polarization, HEK cells, FAbetaB substrate; FAbetaB cleavage; AID 435028, 2010; inhibition, % at 5.59 µM; shares compounds with IDE cell inh; actives 51% (n = 1,200);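 active = mean inhibition across triplicate wells above the cutoff set by the earlier primary insulin-degrading enzyme screen, cut at about 16% in these data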;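 also: 0% = DMSO wells and 100% = 60 µM reference IDE inhibitor Ii1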
# HEK cytotox – cytotoxicity in HEK cells, cytotoxicity control for IDE inhibitor project, cell-based, luminescence | actives 28% (n = 1,200) | inhibition, % at 5.59 µM | shares compounds with IDE cell inh | HEK293 cytotoxicity, ATP luminescence; in the data active = inhibition above about 22%;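 also: 0% = vehicle wells and 100% = reference cytotoxic drug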
# IDE FP artifact – fluorescent or optically active artefacts, dose response, artefact control for IDE inhibitor project, biochemical, fluorescence polarization; shares compounds with IDE cell inh; FP counterscreen for fluorescent artifacts, IDE probe project; IC50, µM; 30 tested, under 10 active; AID 588718, 2011; call rule not given here
# * marks the source's active call; other numbers are inactive results; ? = inconclusive; nt = no result shown. Compounds with a hit are over-represented: about 1.4% of the library has one in this group of screens.
SMILES,TbMetRS inhib,Efflux pump mplx,IDE cell inh,IDE act,HDAC3 inh,Yeast superoxide,IDE inh confirm,HEK cytotox,others
COc1ccc2c(n1)Sc1nc3ccccc3nc1N2,0,0,28*,-35,7,59*,55*,12,
COc1ccc(NC(=O)CSc2nnc(CN3CCOCC3)n2C)cc1Cl,0,0,22*,-40,-1,93,23*,6,IDE FP artifact=>55
Cc1ccccc1COc1ccc(/C(O)=C2/C(=O)C(=O)N(CCCn3ccnc3)C2c2ccco2)cc1 (stereo unspecified),-1,0,18*,-19,2,121,11,13,
Cc1ccc2nc(-c3ccc(SCC(=O)Nc4nnc(C)s4)nc3)[nH]c2c1,4,1,-6,-1,nt,109,nt,nt,
COc1ccc(-c2cn[nH]c2-c2ccc(OCc3ccc([N+](=O)[O-])cc3)cc2O)cc1OC,-1,0,2,0,-3,82,nt,nt,
COc1ccc(OC)c(/C=C2\Oc3cc(OCC(=O)N4CC(O)C[C@H]4C(=O)O)ccc3C2=O)c1 (stereo partly specified),-2,0,9,-6,6,87,nt,nt,
Cc1ccc(CONC(=O)c2cccc([N+](=O)[O-])c2)cc1,0,0,7,4,1,114,nt,nt,
Cc1ccc(-c2nnc(Nc3ccc(CC(N)=O)cc3)c3ccccc23)cc1S(=O)(=O)NCCO,0,0,-1,5,3,91,nt,nt,
O=C(NCc1ccc2c(c1)OCO2)C(=O)Nc1ccccc1,-1,0,1,4,-5,101,nt,nt,
Cc1ccc(-n2sc3ccccc3c2=O)cc1S(=O)(=O)N1CCCCC1,0,2.4*,83*,-30,39*,109,25*,20,
C=CCN1C(=O)C(CC(=O)Nc2ccccc2)S/C1=N/c1nccs1 (stereo unspecified),0,0,11,2,0,114,nt,nt,
CC1(C)CC(Cc2ccccc2C(F)(F)F)N(C(=O)OC(C)(C)C)C1 (stereo unspecified),0,nt,nt,nt,nt,nt,nt,nt,
COc1cc(/C=C/c2nc3ccccc3c(=O)[nH]2)cc(Br)c1O,0,0,44*,-157,-2,106,143*,13,
CC(=O)Oc1ccc(/C=C2/Oc3ccccc3C2=O)cc1,3,0,28*,-47,-5,96,66*,21,
COC(=O)C[C@@H]1CC[C@H](NC(=O)c2ccc3c(c2)OCO3)[C@@H](CO)O1,0,nt,nt,nt,nt,nt,nt,nt,
CC(C)NC(=O)C1(C)CN(S(C)(=O)=O)CC(=O)N1CCOc1ccccc1 (stereo unspecified),0,nt,nt,nt,nt,nt,nt,nt,
Cc1ccc(-n2c(O)c(/C=C3/C(c4ccccc4)=Nc4ccccc43)c(=O)[nH]c2=O)cc1,-1,0,3,4,18,81,nt,nt,
COc1cc(C(=O)NCC(c2ccccc2)N(C)C)ccc1OCc1c(C)noc1C (stereo unspecified),0,0,-5,5,7,91,nt,nt,
O=C(O)c1cccc(-c2ccc(/C=N/Nc3ccc([N+](=O)[O-])cc3)o2)c1,4,0,18*,-10,1,95,22*,10,
COc1cccc(C2C=C(c3ccc(Br)s3)Nc3ncnn32)c1OC (stereo unspecified),0,0,32*,-50,6,103,6,21,
CCOc1ccc2nc(SCC(=O)c3ccc(C)s3)sc2c1,0,0,4,4,-4,107,nt,nt,
Cc1ccccc1-n1sc2cc(F)ccc2c1=O,0,0,72*,-46,20,92,17*,80*,
C=CCN1C(=O)[C@@H]2Cc3c([nH]c4ccccc34)C(c3ccc(O)cc3)N2C1=S (stereo partly specified),-1,0,25*,-40,-3,101,15,22*,
CC(C)CNC(=O)C1C(=O)Nc2ccccc2C(=O)N1C1CCCCC1 (stereo unspecified),0,nt,nt,nt,nt,nt,nt,nt,
COc1cc(OC)c(C2CC(=O)N3CN(c4ccc(C)cc4)CSC3=C2C#N)cc1OC (stereo unspecified),0,0,6,-12,-6,108,nt,nt,
SMILES,TbMetRS inhib,Efflux pump mplx,IDE cell inh,IDE act,HDAC3 inh,Yeast superoxide,IDE inh confirm,HEK cytotox,others
Cc1cccc(N2CCN(C(=O)c3cccc(N4C(=O)C5CC=CC(C)C5C4=O)c3)CC2)c1C (stereo unspecified),-1,0,53*,-58,4,88,36*,19,
CCOc1ccc(C2c3[nH]c4ccccc4c3C[C@H]3C(=O)N(C4CCN(Cc5ccccc5)CC4)CC(=O)N23)cc1OC (stereo partly specified),-1,0,nt,3,11,100,nt,nt,
CC1CCCC(NC(=O)c2cc(S(=O)(=O)N3CCCCC3)c[nH]2)C1C (stereo unspecified),-1,nt,nt,nt,nt,nt,nt,nt,
COc1ccc(OC)c(/C=C2\Oc3cc(OCC(=O)N4CCC(C(=O)O)CC4)ccc3C2=O)c1,0,0,22*,-36,5,88,65*,8,
Cc1ccccc1-n1c(O)c(/C=C/C=Nc2ccccc2)c(=O)[nH]c1=O,0,0,66*,-71,10,101,85*,7,
CCOC(=O)c1ccc(/C=C2/C=C(c3ccccc3)N(c3ccc(Cl)c(C(=O)O)c3)C2=O)cc1,0,0,17*,-7,8,103,44*,84*,
O=C(CSc1nc2c(cnn2-c2cccc(Cl)c2)c(=O)[nH]1)NCC1CCCO1 (stereo unspecified),0,0,-4,0,9,127,nt,nt,
CC(=O)N(C1=C(Cl)C(=O)c2ccccc2C1=O)C1CCCCC1,0,0,50*,-68,?,123,64*,124*,
CC(=O)Nc1cccc(C(=O)/C=C/c2ccc(N(C)C)cc2)c1,0,0,56*,-174,2,76,51*,14,
Cc1ccc(C2C(C#N)=C(N)Oc3cc(N)ccc32)cc1 (stereo unspecified),0,0,6,0,2,110,nt,nt,
O=C(NNC(=O)c1cccc2ccccc12)c1ccc(-c2ccccc2)cc1,0,3,18*,-8,0,91,3,47*,
N=C1/C(=C\c2ccc(SCc3ccco3)o2)C(=O)N=C2SC=NN12,1,0,25*,-31,11,108,13,8,
